Several values for one entry are separate records, joined by “and”; a condition that tells them apart may be missing. Equal entries are not always repeated. Activity calls are given as the source filed them. The rule behind the calls is not given here.
Key:
Rattus norvegicus [1] = test: Antihypertensive activity as percentage fall in systolic blood pressure in spontaneously hypertensive rats after a period of 2 hr for a dose of 12.5 mg/kg po; type: functional, Artery
Method in brief: (§1)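 Male Okamoto-Aoki SHR, trained, in groups of four matched for mean systolic pressure; one group per run received water vehicle. Oral dosing in water (0.1 mL per 10 g) on two consecutive mornings. After the day-2 dose, rats were restrained at 30.0 ± 1.0 °C. Systolic pressure was read by tail cuff (inflated to 300 mmHg, first pulse) at 1–4 h. % fall is versus the untreated control group, by 1-tail t test (p ≤ 0.05).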

Rattus norvegicus [2] = test: Percentage fall in systolic blood pressure in spontaneously hypertensive rats after 2 hr following 50 mg/kg p.o.; type: functional, Artery; settings: route oral, 50 mg/kg; method in brief: as §1
Rattus norvegicus [3] = test: Antihypertensive activity as percentage fall in systolic blood pressure in spontaneously hypertensive rats after a period of 3 hr for a dose of 12.5 mg/kg po; type: functional, Artery; method in brief: as §1
Rattus norvegicus [4] = test: Antihypertensive activity as percentage fall in systolic blood pressure in spontaneously hypertensive rats after a period of 1 hr for a dose of 12.5 mg/kg po; type: functional, Artery; method in brief: as §1
Rattus norvegicus [5] = test: Antihypertensive activity as percentage fall in systolic blood pressure in spontaneously hypertensive rats after a period of 4 hr for a dose of 12.5 mg/kg po; type: functional, Artery; method in brief: as §1
Rattus norvegicus [6] = test: Percentage fall in systolic blood pressure in spontaneously hypertensive rats after 3 h following 50 mg/kg p.o.; type: functional, Artery; settings: route oral; method in brief: as §1
Rattus norvegicus [7] = test: Antihypertensive activity as percentage fall in systolic blood pressure in spontaneously hypertensive rats after a period of 1 hr for a dose of 50 mg/kg; type: functional, Artery; method in brief: as §1
Rattus norvegicus [8] = test: Antihypertensive activity as percentage fall in systolic blood pressure in spontaneously hypertensive rats after a period of 2 hr for a dose of 25 mg/kg po.; NS=Not significant; type: functional, organism-based; parameters: dose 25 mg/kg; settings: Artery; method in brief: as §1
Rattus norvegicus [9] = test: Antihypertensive activity as percentage fall in systolic blood pressure in spontaneously hypertensive rats after a period of 4 hr for a dose of 50 mg/kg po; type: functional, Artery; method in brief: as §1
Rattus norvegicus [10] = test: Antihypertensive activity as percentage fall in systolic blood pressure in spontaneously hypertensive rats after a period of 3 hr for a dose of 25 mg/kg po.; NS=Not significant; type: functional, organism-based; parameters: dose 25 mg/kg; settings: Artery; method in brief: as §1
Rattus norvegicus [11] = test: Antihypertensive activity as percentage fall in systolic blood pressure in spontaneously hypertensive rats after a period of 2 hr for a dose of 50 mg/kg; type: functional, organism-based; parameters: dose 50 mg/kg; settings: Artery; method in brief: as §1
[12] = Distribution coefficient between 1-Octanol and phosphate buffer at pH7.4; type: physicochemical; settings: 1-octanol/phosphate buffer, pH 7.4
Rattus norvegicus [13] = test: Antihypertensive activity as percentage fall in systolic blood pressure in spontaneously hypertensive rats after a period of 4 hr for a dose of 25 mg/kg po.; NS=Not significant; type: functional, organism-based; parameters: dose 25 mg/kg; settings: Artery; method in brief: as §1
Canis familiaris [14] = test: Percent inhibition of the pressor responses to 0.75 ug/kg iv norepinephrine in pentobarbital-anesthetized dogs for a dose of 1 mg/kg; type: functional; settings: Canis lupus familiaris
Method in brief: (§2)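 Pentobarbital-anesthetized dogs (35 mg/kg iv) with femoral arterial pressure recording. Epinephrine (1 μg/kg), norepinephrine (0.75 μg/kg) and phenylephrine (7.5 μg/kg) iv challenges were given about every 10 min before and after rising iv test doses, which were spaced 90 min apart. Value is % inhibition of the pressor response.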

Canis familiaris [15] = test: Percent inhibition of the pressor responses to 7.5 ug/kg iv phenylephrine in pentobarbital-anesthetized dogs for a dose of 10 mg/kg; type: functional; settings: Canis lupus familiaris; method in brief: as §2
Canis familiaris [16] = test: Percent inhibition of the pressor responses to 1 ug/kg iv Epinephrine in pentobarbital-anesthetized dogs for a dose of 10 mg/kg; type: functional; settings: Canis lupus familiaris; method in brief: as §2
Canis familiaris [17] = test: Percent inhibition of the pressor responses to 7.5 ug/kg iv phenylephrine in pentobarbital-anesthetized dogs for a dose of 1 mg/kg; type: functional; settings: Canis lupus familiaris; method in brief: as §2
Canis familiaris [18] = test: Percent inhibition of the pressor responses to 7.5 ug/kg iv phenylephrine in pentobarbital-anesthetized dogs for a dose of 0.1 mg/kg; type: functional; settings: Canis lupus familiaris; method in brief: as §2
Canis familiaris [19] = test: Change in mean arterial pressure in anesthetized dogs for a dose of 0.1 mg/kg; type: functional, Canis lupus familiaris, Artery
Method in brief: (§3)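 Dogs anesthetized with sodium pentobarbital (35 mg/kg iv), femoral artery cannulated for pressure, ECG-triggered heart rate, femoral vein for dosing. Rising iv doses were given 90 min apart, and each dose is the full dose, not cumulative. Value is the maximal mean arterial pressure change 10–15 min after each dose, two dogs per compound, ±3 mmHg. Saline served as control.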

Canis familiaris [20] = test: Change in mean arterial pressure in anesthetized dogs for a dose of 1 mg/kg; type: functional, Canis lupus familiaris, Artery; method in brief: as §3
Canis familiaris [21] = test: Change in mean arterial pressure in anesthetized dogs for a dose of 10 mg/kg; type: functional, Canis lupus familiaris, Artery; method in brief: as §3
Canis familiaris [22] = test: Percent inhibition of the pressor responses to 1 ug/kg iv Epinephrine in pentobarbital-anesthetized dogs for a dose of 0.1 mg/kg; type: functional; settings: Canis lupus familiaris; method in brief: as §2
Canis familiaris [23] = test: Percent inhibition of the pressor responses to 0.75 ug/kg iv norepinephrine in pentobarbital-anesthetized dogs for a dose of 0.1 mg/kg; type: functional; settings: Canis lupus familiaris; method in brief: as §2
Canis familiaris [24] = test: Percent inhibition of the pressor responses to 1 ug/kg iv Epinephrine in pentobarbital-anesthetized dogs for a dose of 1 mg/kg; type: functional; settings: Canis lupus familiaris; method in brief: as §2

CCC1NC(=O)OC12CCN(CC1COc3ccccc3O1)CC2 (stereo not given)
Decrease in blood pressure (Rattus norvegicus [1]): 14% | Decrease in blood pressure (Rattus norvegicus [2]): 54% and 42% | Decrease in blood pressure (Rattus norvegicus [3]): -13% | Decrease in blood pressure (Rattus norvegicus [4]): 22% | Decrease in blood pressure (Rattus norvegicus [5]): -11% | Decrease in blood pressure (Rattus norvegicus [6]): 42% | Decrease in blood pressure (Rattus norvegicus [7]): 51%

COc1ccccc1OCC(O)CN1CCC2(CC1)CN(C)C(=O)O2 (stereo not given)
Decrease in blood pressure (Rattus norvegicus [8]): inactive | Decrease in blood pressure (Rattus norvegicus [9]): 9% | Decrease in blood pressure (Rattus norvegicus [10]): inactive | Decrease in blood pressure (Rattus norvegicus [11]): Not significant | logD [12]: 0.96 | Decrease in blood pressure (Rattus norvegicus [13]): inactive | Decrease in blood pressure (Rattus norvegicus [6]; 50 mg/kg): 19% and 7% | Decrease in blood pressure (Rattus norvegicus [7]): 15%

O=C(NC1CCN(CCc2c[nH]c3ccccc23)CC1)c1ccccc1 [INDORAMIN]
inhibition in vivo at 1 mg/kg (Canis familiaris [14]): 23% | Decrease in blood pressure (Rattus norvegicus [2]): 20% and 11% | inhibition in vivo at 10 mg/kg (Canis familiaris [15]): 93% | inhibition in vivo at 10 mg/kg (Canis familiaris [16]): > 100% | inhibition in vivo at 1 mg/kg (Canis familiaris [17]): 83% | inhibition in vivo at 0.1 mg/kg (Canis familiaris [18]): 65% | MAP (Canis familiaris [19]): -5 mmHg | MAP (Canis familiaris [20]): -28 mmHg | MAP (Canis familiaris [21]): -38 mmHg | inhibition in vivo at 0.1 mg/kg (Canis familiaris [22]): 74% | logD [12]: 2.13 | inhibition in vivo at 0.1 mg/kg (Canis familiaris [23]): 21% | inhibition in vivo at 1 mg/kg (Canis familiaris [24]): 92% | Decrease in blood pressure (Rattus norvegicus [6]): 13% | Decrease in blood pressure (Rattus norvegicus [7]): 33%

From ChEMBL document CHEMBL1121744, “Synthesis and antihypertensive activity of a series of 8-substituted 1-oxa-3,8-diazaspiro[4.5]decan-2-ones” (J Med Chem, 1981)
